IC50, inhibition and MIC data for twelve compounds are collected here from ChEMBL document CHEMBL1148008, “Antimicrobial and cytotoxic activity of agelasine and agelasimine analogs” (Bioorg Med Chem, 2007).

Assay [1] deals with ACHN. Briefly: Cytotoxicity against ACHN cells. It counts as functional, cell-based. The following applies: Homo sapiens. In outline: (§1)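 Fluorometric microculture cytotoxicity assay (FMCA) read-out; IC50 values reported.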
The test system of assay [2] is Mycobacterium tuberculosis. Put plainly: Antimicrobial activity against Mycobacterium tuberculosis at 6.25 ug/mL after 20 hrs by broth microdilution method. The format is functional.
The test system of assay [3] is U-937/GTB. Briefly: Cytotoxicity against U937 GTB cells. The following applies: Homo sapiens. It counts as functional, cell-based. The procedure, abridged:
as §1

Assay [4] relates to Escherichia coli. Put plainly: Antibacterial activity against Escherichia coli ATCC 25922 after 20 hrs by broth microdilution method. The note with it: ATCC 25922, 20 h. The format is functional. The procedure, abridged: (§2)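 Strains grown 24 h at 35 °C on tryptone-soya agar. Colonies suspended in saline to 0.5 McFarland, then diluted 1:10 in Mueller-Hinton broth (~10⁷ CFU/mL). Inoculum added to twofold dilutions in broth (final 0.125–32 µg/mL) in triplicate. Incubated aerobically at 35 °C for 20 h. MIC is the lowest concentration giving complete growth inhibition. Repeated at least once; gentamycin/streptomycin served as QC.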

Assay [5] relates to Staphylococcus aureus. Put plainly: Antibacterial activity against Staphylococcus aureus ATCC 25923 after 20 hrs by broth microdilution method. The format is functional. The following applies: ATCC 25923, 20 h. The procedure, abridged:
as §2
For orientation: Dilution methods test growth across graded concentrations, often in twofold steps.

Assay [6] can be described thus: Cytotoxicity against CEM/s cells. The format is functional, cell-based. The following applies: Homo sapiens. In outline:
as §1

Assay [7] can be described thus: Cytotoxicity against RPMI 8226/s cells. The format is functional, cell-based. The note with it: Homo sapiens, RPMI8226/S. In outline:
as §1

The test system of assay [8] is Bacteroides thetaiotaomicron. Briefly: Antibacterial activity against Bacteroides thetaiotaomicron after 20 hrs by broth microdilution method. It counts as functional.
The subject of assay [9] is Bacteroides fragilis. Briefly: Antibacterial activity against Bacteroides fragilis after 20 hrs by broth microdilution method. It counts as functional.
Assay [10] relates to Mycobacterium tuberculosis. Put plainly: Antimicrobial activity against Mycobacterium tuberculosis after 20 hrs by broth microdilution method. It counts as functional.
Assay [11] has as its system Pichia kudriavzevii. Put plainly: Antifungal activity against Candida krusei ATCC 6258. The format is functional.
Assay [12] deals with Enterococcus faecalis. Briefly: Antimicrobial activity against Enterococcus faecalis after 20 hrs by broth microdilution method. The format is functional.
Assay [13] concerns Pseudomonas aeruginosa. Briefly: Antibacterial activity against Pseudomonas aeruginosa after 20 hrs by broth microdilution method. It counts as functional.
Assay [14] relates to Streptococcus pyogenes. Put plainly: Antibacterial activity against Streptococcus pyogenes after 20 hrs by broth microdilution method. It counts as functional.

≈ marks a conversion by molar mass, not a printed value.

With `Cn1c[n+](Cc2ccccc2)c2c(N)ncnc21.[Cl-]`, the IC50 in [1], in [3], in [6] and in [7] was above 80 µM throughout. The same compound returned an inhibition at 6.25 µg/mL in assay [2] of 0%. The MIC in assay [4], in [5], in [8] and in assay [9] was above 32 µg/mL throughout.
Take `Cc1ncc([N+](=O)[O-])n1CCO` [METRONIDAZOLE]: the MIC in [8] was found to be 1 µg/mL (≈ 5.84 µM); in assay [9] it was 0.5 µg/mL (≈ 2.92 µM).
Turning to `CC(C)=CCC/C(C)=C/CC/C(C)=C/CC/C(C)=C/Cn1cnc2ncnc(N)c21`, the MIC in [10] is 1.56 µg/mL (≈ 3.83 µM); in assay [11], above 16 µg/mL; in assay [4], above 32 µg/mL; in assay [5], above 32 µg/mL. Moreover, the half-inhibitory concentration (IC50) in [1] amounted to 7.24 µM; in assay [3] it was 3.6 µM; in assay [6] it was 2.88 µM; in assay [7] it was 2.78 µM. For the same compound, the inhibition at 6.25 µg/mL in assay [2] stood at 99%.
As to `CO/N=c1\[nH]cnc2c1[n+](C/C=C(\C)CC/C=C(\C)CCC=C(C)C)cn2C`, the MIC in assay [10] amounted to 3.13 µg/mL; in assay [11], 8 µg/mL; in assay [4] it was 16 µg/mL; in [5], 8 µg/mL; in [8], 16 µg/mL; in assay [9], 16 µg/mL. Besides, the half-inhibitory concentration (IC50) in assay [1] came out at 40.4 µM; in [3], 1.32 µM; in [6] it was 1.16 µM; in assay [7], 1.24 µM. This compound also yielded an inhibition at 6.25 µg/mL in assay [2] of 99%.
On to `CC(C)=CCC/C(C)=C/CC/C(C)=C/CC/C(C)=C/C[n+]1cn(C)c2ncnc(N)c21`, for which the IC50 was found to be 20.3 µM in [1], 3.17 µM in assay [3], 3.06 µM in assay [6] and 2.79 µM in assay [7]. For the same compound, the results for the MIC in assay [11], in assay [4] and in assay [5] were above 16 µg/mL, above 32 µg/mL and 32 µg/mL, respectively.
In the case of `CC(C)=CCC/C(C)=C/CC/C(C)=C/CC/C(C)=C/Cn1cnc2c1c(=N)ncn2C`, the IC50 is 12.3 µM in assay [1], 6.4 µM in assay [3], 7.77 µM in [6] and 6.78 µM in assay [7]. In [2], the inhibition at 6.25 µg/mL came to 84%. Besides, the MIC in assay [11] amounted to 2 µg/mL (≈ 4.74 µM); in assay [4], 8 µg/mL (≈ 19 µM); in assay [5], 4 µg/mL (≈ 9.49 µM).
Consider `CC(C)=CCC/C(C)=C/CC/C(C)=C/CC/C(C)=C/C[n+]1cn(C)c2nc[nH]/c(=N\OC(C)(C)C)c21`, for which the MIC in assay [10] is 3.13 µg/mL; in assay [11], 2 µg/mL; in assay [4], above 32 µg/mL; in assay [5], 24 µg/mL. The IC50 was determined as 8.4 µM in assay [1], 4.87 µM in assay [3], 3.86 µM in assay [6] and 2.09 µM in assay [7]. In assay [2], this compound returned an inhibition at 6.25 µg/mL of 100%.
For the compound `CC(C)=CCC/C(C)=C/CC/C(C)=C/CC/C(C)=C/C[n+]1cn(C)c2nc[nH]/c(=N\OCc3ccccc3)c21`, the MIC in assay [10] was 3.13 µg/mL; in assay [11], 1 µg/mL; in [4], above 32 µg/mL; in [5], 6 µg/mL; in assay [8], 16 µg/mL; in assay [9] it was 8 µg/mL. Moreover, the IC50 in assay [1] is 20.9 µM; in assay [3] it was 6.79 µM; in assay [6], 14 µM; in assay [7], 8.24 µM. In [2], this compound had an inhibition at 6.25 µg/mL of 99%.
As for `CC(C)=CCC/C(C)=C\CC/C(C)=C/C[n+]1cn(C)c2nc[nH]/c(=N\OCc3ccccc3)c21`, the MIC in [10] was found to be 3.13 µg/mL; in [4], 12 µg/mL; in assay [5], 8 µg/mL; in assay [8], 4 µg/mL; in assay [9] it was 4 µg/mL. In addition, the IC50 in [1] was 25.2 µM; in assay [3], 7.55 µM; in assay [6], 10 µM; in [7], 6.76 µM. Also, the inhibition at 6.25 µg/mL in assay [2] was 99%.
For `CC(C)=CCC/C(C)=C/CC/C(C)=C/CC/C(C)=C/Cn1cnc2c1C(=N)N(C)CN2C`, the MIC in assay [10] is 3.13 µg/mL (≈ 7.15 µM); in assay [11] it was 16 µg/mL (≈ 36.6 µM); in [4], above 32 µg/mL; in assay [5] it was 16 µg/mL (≈ 36.6 µM). Moreover, the IC50 in assay [1] worked out at 5.16 µM; in assay [3], 3.36 µM; in assay [6], 3.15 µM; in [7] it was 2.51 µM. In addition, at 6.25 µg/mL the inhibition in assay [2] was 99%.
As for `CO/N=c1\[nH]cnc2c1[n+](C/C=C(\C)CC/C=C(/C)CCC=C(C)C)cn2C`, the MIC was found to be 3.13 µg/mL in assay [10]; 16 µg/mL in assay [4]; 6 µg/mL in assay [5]; 16 µg/mL in [8]; 32 µg/mL in assay [9]. For the same compound, the IC50 in [1] stood at 28.7 µM; in assay [3], 1.4 µM; in assay [6], 1.23 µM; in [7], 0.736 µM. Also, in [2], the inhibition at 6.25 µg/mL amounted to 98%.
On to `CO/N=c1\[nH]cnc2c1[n+](C/C=C(\C)CC/C=C(\C)CC/C=C(\C)CCC=C(C)C)cn2C`, for which the concentration for half-maximal inhibition (IC50) turned out to be 7.38 µM in assay [1], 1.42 µM in assay [3], 1.91 µM in assay [6] and 1.11 µM in assay [7]. Further, the MIC was 8 µg/mL in assay [12]; 2 µg/mL in [11]; 16 µg/mL in [4]; 4 µg/mL in assay [5]; above 32 µg/mL in [13]; 4 µg/mL in [14]. The MIC in assay [8] and in [9] was 8 µg/mL in each case.

Usually IC50 stands for the concentration that gives 50% inhibition. By inhibition is commonly meant the relative decrease from the control value, in per cent. Higher therefore signals a strong effect. For orientation: MIC means the least concentration at which growth counts as inhibited. The low end stands for a more susceptible organism, the high end for a less susceptible organism.
